# Active and inactive are the calls of the source. No rule for the calls is given here.
# Target: Muscarinic acetylcholine receptor M2 (Rattus norvegicus) (UniProt P10980)
# Experiment: M2 receptor potentiation by M5-directed compounds, selectivity assay for M5 PAM discovery project, CHO cells, rat M2, calcium flux (AID 651929)
# Summary of the method: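 Test system: CHO-K1 cells expressing M2 receptor coupled to Gqi5 chimera; medium: pH 7.4 buffer containing probenecid; also added: EC20 acetylcholine; schedule: 1.5 min compound, 50 s agonist, 25 °C; technique: intracellular calcium response; read-out: % of maximal acetylcholine response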
# Muscarinic acetylcholine receptor M2 (Rattus norvegicus), sequence (P10980 whole entry, looked up): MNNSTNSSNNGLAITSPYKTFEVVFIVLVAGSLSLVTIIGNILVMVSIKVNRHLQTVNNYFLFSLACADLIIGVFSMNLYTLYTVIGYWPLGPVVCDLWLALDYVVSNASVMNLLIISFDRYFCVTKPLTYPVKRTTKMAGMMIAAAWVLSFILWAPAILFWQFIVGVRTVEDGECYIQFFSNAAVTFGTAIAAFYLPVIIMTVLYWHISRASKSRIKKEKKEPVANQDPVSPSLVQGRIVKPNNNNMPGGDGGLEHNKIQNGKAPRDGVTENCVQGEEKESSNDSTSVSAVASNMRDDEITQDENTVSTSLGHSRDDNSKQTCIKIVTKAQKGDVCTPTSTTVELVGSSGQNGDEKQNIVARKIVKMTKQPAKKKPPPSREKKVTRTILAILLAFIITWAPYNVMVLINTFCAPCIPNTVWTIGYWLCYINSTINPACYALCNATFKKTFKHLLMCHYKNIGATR
smiles,measurement,value
O=C1C(=O)N(CCOc2ccccc2)c2ccc(OC(F)(F)F)cc21,outcome,inactive
